One series relates to HFF cells. Briefly: Cell toxicity, CellTiter-Glo. The class given is cell-based, human. The settings on record: ATP production after 24 h treatment of HFF cells with 0.01–100 µM compound. The procedure, abridged: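 HFF cells were incubated 24 h with inhibitor (0.01–100 µM) or DMSO. Viability was read as ATP by CellTiter-Glo. EC50Tox was obtained by fitting the data to a dose response curve.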
Background: Cellular ATP, detected with luciferase, serves as a proxy for viable cell number.

Series [1] has as its system P. falciparum. Briefly: P. falciparum replication assay. The class given is cell-based, Plasmodium falciparum. The conditions noted are these: read-out: EC50Pot; standard 75 h replication assay, ring stage D10 parasites. The procedure, abridged: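 D10 parasites were synchronized by 70% Percoll schizont harvest, a 1 h invasion window and sorbitol. Ring-stage cultures (~2% parasitemia, 0.5% hematocrit) were treated with compound for ~75 h, until DMSO controls reached schizonts. Infected versus uninfected RBCs were counted by FACS. EC50Pot was fitted to a dose response curve.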

Series [2] has as its target T1, DPAP1 (Plasmodium falciparum, UniProt Q8IIJ9).
T1 sequence (Q8IIJ9 370-599 limits assumed): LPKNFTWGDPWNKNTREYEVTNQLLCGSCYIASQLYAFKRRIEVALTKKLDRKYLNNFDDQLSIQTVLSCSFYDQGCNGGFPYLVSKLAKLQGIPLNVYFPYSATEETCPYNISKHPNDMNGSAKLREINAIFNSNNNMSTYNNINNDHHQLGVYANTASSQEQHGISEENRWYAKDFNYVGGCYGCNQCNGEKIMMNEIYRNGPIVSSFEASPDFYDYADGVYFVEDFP
T1 sequence (Q8IIJ9 28-209 limits assumed): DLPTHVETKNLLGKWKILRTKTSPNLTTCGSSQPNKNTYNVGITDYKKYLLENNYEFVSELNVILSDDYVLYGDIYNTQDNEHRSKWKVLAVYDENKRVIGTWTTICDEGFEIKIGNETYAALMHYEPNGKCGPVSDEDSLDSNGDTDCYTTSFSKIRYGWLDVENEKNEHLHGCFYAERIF
T1 sequence (Q8IIJ9 600-700 limits assumed): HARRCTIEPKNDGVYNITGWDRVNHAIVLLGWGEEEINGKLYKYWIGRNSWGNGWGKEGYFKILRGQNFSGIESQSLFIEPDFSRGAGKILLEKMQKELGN
Briefly: DPAP1 specific fluorogenic assay. The class given is biochemical. The gist of the method:
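DPAP1 activity was assayed at 25 °C in pH 5.5 acetate buffer with 1% parasite lysate and 10 µM (Pro-Arg)2-Rho. Turnover was read for 5 min (ex 492/em 523 nm). Lysates were pretreated with inhibitor for set times (0.1–2 h). IC50 came from dose response fits. For ki, v/v0 relative to DMSO was fitted to a simple irreversible inhibitor model.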

The test system of the next series is DPAP3. Briefly: Competition assay with activity-based probe FY01, DPAP3 labeling. The class given is biochemical, Plasmodium falciparum. The settings on record: parasite lysates. The gist of the method:
(§1)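 Trophozoite or merozoite lysates, or intact schizonts, were used in acetate buffer (50 mM sodium acetate, 5 mM MgCl2, 5 mM DTT, pH 5.5). Lysates were preincubated 30 min with 10 µM inhibitor, then labeled 1 h. FY01 labeled DPAPs (fluorescent SDS-PAGE scan) and 125I-DCG04 labeled falcipains (autoradiography). Loss of band signal indicated inhibition, and IC50s came from quantified gel bands.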

For series [3] the following is noted: ref personal communication, David Percival, Merck; cited from earlier work.
Series [4] can be described thus: Stability after overnight incubation in mouse serum. The settings on record: 37 °C. The class given is in vitro ADME. The gist of the method: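 Inhibitor was incubated overnight at 37 °C in mouse serum. Remaining potency was tested as the ability to block FY01 labeling of DPAP1 in parasite lysates, run before and after serum exposure.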
Series [5] relates to P. falciparum. Briefly: Phenotypic effects in Geimsa-stained thin blood smears. The class given is cell-based, Plasmodium falciparum. The conditions noted are these: schizonts treated 24 h. The procedure, abridged:
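Synchronous schizont-stage cultures were exposed to inhibitor for 24 h across increasing concentrations. Morphology was assessed on Giemsa-stained thin blood smears.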

The subject of series [6] is P. falciparum. Briefly: Replication assay after 1h treatment and washout. The conditions noted are these: 1h treatment at different life cycle stages. The class given is cell-based, Plasmodium falciparum. The procedure, abridged:
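Tightly synchronized parasites were exposed 1 h to inhibitor or DMSO at 1, 10, 18, 30, 38 or 46 h post-invasion. They were then washed 3× and cultured until progeny in DMSO controls reached schizonts (~80 h p.i.). Parasitemia was read by FACS from 3 independent measurements, reported as standard error.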

The next series concerns FPs (FP2/3). Briefly: Competition assay with activity-based probe 125I-DCG04, falcipain labeling. The class given is biochemical, Plasmodium falciparum. The conditions noted are these: parasite lysates. The procedure, abridged:
as §1

Series [7] deals with T1, DPAP1. The class given is biochemical. The gist of the method: as §1
Series [8] deals with NK65 P. berghei parasites. Briefly: P. berghei mouse model of malaria, parasitemia. The class given is in vivo, Balb/c mice. The conditions noted are these: Figure S2.
Series [9] can be described thus: Compound toxicity and pharmacokinetics in mice. The class given is in vivo. The conditions noted are these: Figure S2.

Read-outs that look alike come from different tables or passages of the source.

As to `CCCCC(C(=O)COc1c(F)c(F)cc(F)c1F)n1cc(C2(N)CCNCC2)nn1` (stereo not shown) [ML4162], in the series with HFF cells, the EC50Tox was 68000 (4000) nM. The EC50 with P. falciparum [1] was 220 nM.
Turning to `C[C@H](N)C(=O)N[C@@H](Cc1ccc(I)cc1)C(=O)C=[N+]=[N-]` [Ala-4(I)Phe-DMK], the IC50 on DPAP1 [2] (read-out: IC50DPAP1,1h, 1h, lysates) was 6.4 nM; on DPAP1 [2] (read-out: IC50DPAP1,2h, 2h treatment of parasite lysates) it was 2 nM. For the same compound, the “second order rate constant of inhibition (ki)” value on DPAP1 [2] (trophozoite lysates incubated with inhibitor 0.1–2h) was found to be 35000 ± 3000 M⁻¹ s⁻¹. Moreover, the “inhibition of DPAP3 (ABP labeling)” value in the series on DPAP3 is on record as “but not FPs or DPAP3”. In series [3], the “pharmacokinetic (PK) properties” value was “very poor”. Further, the “ability to inhibit DPAP1 after incubation in mouse serum” value in series [4] is “lost virtually all of their activity”. Besides, in the series on P. falciparum [5], the “concentration inducing schizont arrest and a FV defect” value was ≥ 1 µM. Further, the “sensitivity at trophozoite stage relative to other stages” value in the series with P. falciparum [6] is 10 times. For the same compound, in the series on P. falciparum [1], the EC50 is 2.8 nM. Moreover, in the series with FPs (FP2/3), the “inhibition of FPs (ABP labeling)” value is “but not FPs or DPAP3”. Also, the “block of DPAP1 labeling by ABP” value on DPAP1 [7] (lysates, 30 min with 10 µM inhibitor then 1h FY01) is on record as “efficiently blocked labeling”. Besides, the “selectivity towards DPAP1 over DPAP3 and the FPs” value on DPAP1 [7] (other papain fold cysteine proteases of P. falciparum) is “at least 1000 fold”.
For `CCCCC(C(=O)COc1c(F)c(F)cc(F)c1F)n1cc(C2(N)CCN(C(C)=O)CC2)nn1` (stereo not shown) [ML4163], in the series on HFF cells, the EC50Tox is given as > 100000 nM. The EC50 with P. falciparum [1] is > 100000 nM.
Take `CCCCC(C(=O)COC(=O)c1c(C)cccc1C)n1cc(C2(N)CCCCC2)nn1` (stereo not shown) [ML4091]: the EC50Tox with HFF cells is 12000 (3000) nM. Further, in the series on P. falciparum [1], the EC50 amounted to 6000 nM.
Take `CCCCC(C(=O)COc1c(F)c(F)cc(F)c1F)n1cc(C2(N)CCN(C(N)=O)CC2)nn1` (stereo not shown) [ML4154]: in the series with HFF cells, the EC50Tox is 30000 (5000) nM. In addition, the EC50 in the series with P. falciparum [1] came out at 45000 nM.
In the case of `CCC[C@H](N)C(=O)N[C@H](/C=C/S(=O)(=O)c1ccccc1)CCc1ccccc1` [JCP-410], the effect in vivo result in [8] was “no effect”. In addition, in series [9], the PK properties result is recorded as “poor”.
